# Sampled rows, rich in hits. Any-hit rate of the full collection: about 1.7%.
# LMPTP block = LMPTP phosphatase inhibitors, primary screen, biochemical, fluorescence intensity, uHTS; inhibition, % at 20 µM; Low molecular weight phosphotyrosine protein phosphatase (Homo sapiens), P24666; actives 0.22% (n = 360,000); recombinant LMPTP-A, OMFP fluorogenic substrate; AID 651560, 2012;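 active means compounds that cut the enzyme signal by at least half of the control window in the single-dose screen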;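 further: plate controls were DMSO wells with enzyme plus substrate for no effect and substrate without enzyme for full effect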
#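 Assay system: LMPTP-A, protein tyrosine phosphatase of low molecular weight / Medium: pH 6.0 Bis-Tris buffer with DTT and Triton X-100 / Schedule: 50 min enzyme reaction at room temperature, protected from light / Measured by: endpoint fluorescence intensity from OMFP dephosphorylation / Read-out basis: % inhibition relative to no-enzyme and uninhibited control wells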
# SUMO1 PPI mod = modulators of SUMO1 protein-protein interactions, primary screen, biochemical, uHTS; Small ubiquitin-related modifier 1 (Homo sapiens), P63165; AID 602429, 2012; inhibition, % at 20 µM; actives 0.33% (n = 360,000); SUMO1 binding to a labelled peptide, TR-FRET, 1 h; in the data active means inhibition above about 37%
# Scp1 inh = Scp-1 phosphatase inhibitors, primary screen, biochemical, colorimetric, uHTS; Carboxy-terminal domain RNA polymerase II polypeptide A small phosphatase 1 (Homo …; Recombinant Scp1, phosphopeptide, malachite green phosphate absorbance; inhibition, % at 20 µM; actives 0.88% (n = 340,000); AID 493091, 2011;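 active means inhibition above about 50% at 20 µM, limit read from the data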;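 further: plate controls were DMSO wells with enzyme for no effect and wells lacking enzyme for full effect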
#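 System: truncated SCP-1 phosphatase (76-261aa); medium: Tris acetate buffer pH 5.5 with MgCl2 and Tween-20; incubation: 45 min room-temperature reaction, 5 min colour, 30 min stabiliser; compound: single 20 µM dose, 1% DMSO; reagent: Phosphorylated 17-residue peptide substrate; read-out: % inhibition at 20 µM; technique: colorimetric free-phosphate detection, absorbance 630 nm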
# STEP inh = STEP phosphatase inhibitors, primary screen, biochemical, fluorescence intensity, uHTS; Tyrosine-protein phosphatase non-receptor type 5 (Homo sapiens), P54829; recombinant STEP, OMFP fluorogenic substrate; inhibition, % at 20 µM; actives 0.25% (n = 360,000); AID 588621, 2011;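 active means inhibition at 20 µM, scaled per plate between control wells, above about 37%, limit read from the data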;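 further: 0% = DMSO with enzyme and substrate and 100% = substrate only without enzyme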
#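 Material: STEP (striatal-enriched tyrosine phosphatase) enzyme, cell-free; Compound dosing: 20 µM single dose in 1% DMSO; Technique: fluorescence read at 480 nm ex / 540 nm em; Times: reaction 20 min, ambient temperature; Medium: 50 mM Bis-Tris pH 6.0 with 2.5 mM DTT and 0.005% Tween 20; Also added: OMFP at 25 µM.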
# DNMT1 inh = human DNMT1 methyltransferase inhibitors, primary screen, biochemical, molecular beacon, fluorescence, HinP1I cleavage, uHTS; DNA (cytosine-5)-methyltransferase 1 (Homo sapiens), P26358; inhibition (reported as % activation of signal), % at 10 µM; actives 0.83% (n = 360,000); AID 588458, 2011; in the data active means inhibition above about 50%
# Scp1 confirm = Scp-1 phosphatase inhibitors, retest, confirmation, biochemical, colorimetric, single concentration. shares compounds with Scp1 inh. recombinant SCP-1 catalytic domain, phosphate release, malachite green absorbance. inhibition, % at 20 µM. actives 61% (n = 2,500);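 further: plate controls were DMSO with enzyme for no effect and buffer wells lacking enzyme for full effect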
# Scp-1 MG ctr = colorimetric readout interference by compounds, confirmation, artefact control for Scp-1 inhibitor project, biochemical, single concentration; shares compounds with Scp1 inh; Colorimetric interference counterscreen, malachite green absorbance 630 nm; apparent inhibition (interference), % at 20 µM; 2,500 tested, under 10 active;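 further: compounds added after enzyme reaction finished so only phosphate colour detection is probed; plate controls were DMSO wells with completed Scp-1 reaction for no effect and substrate wells lacking enzyme for full effect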
# Scp1 DSF = Scp-1 binding by thermal shift, confirmation, orthogonal assay for Scp-1 inhibitor project, biophysical, differential scanning fluorimetry; shares compounds with Scp1 inh; Recombinant SCP1, Sypro Orange thermal shift Tm; actives 25% (n = 1,500); thermal shift relative to vanadate control, % at 40 µM;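 active means substances whose mean melting-temperature shift, as a percentage of the reference inhibitor's shift, reaches about 5.3%, limit read from the data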;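 further: 0% = Tm of DMSO wells and 100% = Tm with sodium orthovanadate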
# An asterisk follows results filed as active; . = no result shown.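 How the source made its calls, unless noted: active means inhibition of at least 30% at 20 µM; inactive means the rest.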
SMILES,LMPTP block,SUMO1 PPI mod,Scp1 inh,STEP inh,DNMT1 inh,Scp1 confirm,Scp-1 MG ctr,Scp1 DSF
O=C(NCc1ccco1)c1ccc2c(=O)n(Cc3ccco3)c(SCC(=O)N3CCCC3)nc2c1,9,18,101*,4,30,70*,-13,-22
CCOn1c(=O)c(-c2ccccc2)[n+]([O-])c2ccccc21,-1,-29,-13,-2,0,.,.,.
Cc1onc(-c2c(F)cccc2Cl)c1C(=O)NCCN1CCNC1=O,1,4,-14,-1,1,-6,-11,.
O=C1c2ccccc2C(=O)N1c1nc2nccc(-c3ccccc3)n2n1,-1,-2,101*,24,4,21,-20,.
COc1ccc(C2/C=C\CN(C(=O)NC(C)C)CC(=O)N2Cc2ccc(F)cc2)cc1 (stereo not drawn),1,-28,0,-1,16,.,.,.
O=C(O)CCCN1C(=O)/C(=C/c2ccncc2)SC1=S,-1,-27,6,1,1,.,.,.
O=C(Cc1ccc(-n2c(=O)[nH]c3ccsc3c2=O)cc1)N1CCN(c2ccc(Cl)cc2)CC1,4,0,-4,2,1,.,.,.
Cc1ccccc1S(=O)(=O)Cc1ccc(C(=O)N2CCN(c3ccccc3F)CC2)o1,1,4,-2,0,2,.,.,.
O=C(Cc1ccc(S(=O)(=O)N2CCOCC2)s1)NC1CCCCC1,6,2,61*,8,7,70*,-7,7.9*
CN(C)c1ccc(/C=C2\SC(=O)N(CC(O)Cn3c4ccccc4c4ccccc43)C2=O)cc1 (stereo not drawn),4,-1,-1,0,-8,.,.,.
CN1CCN(CC(=O)c2ccccc2F)CC1,-4,-1,-15,0,-3,.,.,.
COc1cc(/C=N/N=C2/NC(=O)C(CC(=O)O)S2)ccc1OCc1ccc(Cl)cc1 (stereo not drawn),-1,-3,59*,-1,-2,70*,-5,-8
Cc1noc(C)c1S(=O)(=O)Nc1ccc2c(c1)C(=O)N([C@H](C)CO)C[C@H](C)[C@@H](CN(C)C(=O)NC1CCCCC1)O2,-1,7,56*,-2,9,21,-6,.
COc1ccc(/C=C2\SC(=S)N(CCCC(=O)Nc3ccc(O)cc3)C2=O)cc1,0,-25,-11,-3,-14,.,.,.
CCN1C(=NCC2CC2)N[C@@H](c2cccc(C(F)(F)F)c2)C(C(=O)OC)=C1C,0,-7,50*,0,4,-14,-13,.
C/C(N)=C(/C#N)C(=O)CN1C(=O)NC(Cc2c[nH]c3ccccc23)C1=O (stereo not drawn),7,11,65*,12,17,60*,-11,2
Cc1cccc(C)c1N1C(=O)[C@@H]2C(c3ccccc3Cl)=NO[C@@H]2C1=O,1,5,-6,1,-1,.,.,.
O=C(NC(Cc1ccccc1)c1nc2ccccc2[nH]1)C1CC(=O)N(c2ccc3c(c2)OCCO3)C1 (stereo not drawn),0,2,72*,-1,-11,34*,-15,-6
O=C(c1ccc(Cl)cc1)N1CCC2CC1c1cc(-c3ccccc3)ccc12 (stereo not drawn),7,4,-12,3,-4,.,.,.
Cc1ccc(C(=O)C(C)OC(=O)CCN=C2NS(=O)(=O)c3ccccc32)cc1 (stereo not drawn),-1,2,-1,-2,-2,.,.,.
O=C(CCCC(=O)c1ccccc1)Nc1ccc(F)cc1,-2,-5,-12,1,5,.,.,.
Cc1ccc(-c2cc(C(=O)N3CCN(c4ccc(F)cc4)CC3)c3ccccc3n2)o1,2,-4,53*,2,19,29,-17,.
CC(C)N(C)CCOC(=O)c1ccccc1Cl,-3,-4,-4,-4,5,.,.,.
COC(=O)CSc1nc(SCc2ccccc2Cl)nc2c1CCCC2,5,1,53*,2,-5,-5,-3,.
Clc1ccc(Sc2oc(/C=N/n3cnnc3)cc2Br)cc1,0,-12,98*,0,2,-15,-15,.
SMILES,LMPTP block,SUMO1 PPI mod,Scp1 inh,STEP inh,DNMT1 inh,Scp1 confirm,Scp-1 MG ctr,Scp1 DSF
Cc1cccc(C)c1NC(=O)CN1C(=O)S/C(=C\c2cccn2C)C1=O,0,-2,2,2,18,.,.,.
CC(C)CNC(=O)[C@H]1N2C(=O)c3ccccc3C2SC1(C)C (stereo partly drawn),-2,-7,0,-1,0,.,.,.
CC(=O)N1CCCc2cc(S(=O)(=O)CCC(=O)N3CCN(c4cccc(C)c4)C(C)C3)ccc21 (stereo not drawn),0,8,50*,-2,33,26,6,.
CC[n+]1c(/C=C/Nc2ccccc2)oc2ccccc21,1,-10,99*,-1,7,-13,-19,.
COc1ccc(/C=C(\NC(=O)c2ccccc2)C(=O)OC[C@@H]2CCC[N+]3(C)CCCCC23)cc1OC (stereo partly drawn),-1,-8,102*,-1,1,89*,-11,-16
O=C(NC1CCCC1)c1n[nH]c2ccccc12,0,-2,-5,0,0,.,.,.
CC(C)Cn1cnc2c1c(=O)n(CC(=O)NC(=O)NC(C)(C)C)c(=O)n2Cc1ccccc1,0,1,-2,1,-1,.,.,.
Cn1c(NNC(=O)c2cccc3ccccc23)cc(=O)n(C)c1=O,-2,-10,-1,0,-5,-4,1,.
